pEC50, pKd: −log10 of the molar value. Calls of active or inactive are those of the source. The rule behind the calls is not given here.
Tests used:
[1] = tested on: Trypanosoma cruzi; assay: Antitrypanosomal activity against Trypanosoma cruzi trypomastigote infected in mouse NIH/3T3 cells after 96 hrs by luciferase reporter gene assay; conditions: NIH/3T3, 96 h
[2] = tested on: NIH3T3; assay: Cytotoxicity against mouse NIH/3T3 cells; type: cell-based
Outline: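 Counterscreen on uninfected NIH 3T3 cells grown in DMEM with 10% FBS at 37 °C and 5% CO₂, run alongside the 96 h infection assay. EC50 is the mean of three independent experiments performed on different days.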

[3] = Selectivity index, ratio of EC50 for mouse NIH/3T3 cells to EC50 for Trypanosoma cruzi trypomastigote; type: toxicity, cell-based, NIH3T3; conditions: read-out: Ratio EC50
[4] = biological target: Sterol 14-alpha demethylase (Trypanosoma cruzi (strain CL Brener), UniProt Q7Z1V1); assay: Binding affinity to Trypanosoma cruzi recombinant full length CYP51 by spectrophotometric analysis
Sequence of Sterol 14-alpha demethylase (Q7Z1V1 whole entry): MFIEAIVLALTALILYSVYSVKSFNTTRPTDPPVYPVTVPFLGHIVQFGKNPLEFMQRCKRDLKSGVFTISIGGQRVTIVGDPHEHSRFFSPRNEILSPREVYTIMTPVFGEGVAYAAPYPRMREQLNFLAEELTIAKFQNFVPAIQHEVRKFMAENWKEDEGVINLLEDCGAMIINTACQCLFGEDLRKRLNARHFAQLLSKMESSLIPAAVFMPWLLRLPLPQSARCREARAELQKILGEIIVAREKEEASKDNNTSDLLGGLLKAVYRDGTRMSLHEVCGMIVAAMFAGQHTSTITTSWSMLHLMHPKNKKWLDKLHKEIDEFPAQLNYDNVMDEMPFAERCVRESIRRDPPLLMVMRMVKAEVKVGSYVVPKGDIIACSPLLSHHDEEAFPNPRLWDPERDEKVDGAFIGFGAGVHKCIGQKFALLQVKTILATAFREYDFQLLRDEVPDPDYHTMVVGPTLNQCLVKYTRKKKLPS
Outline: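 Purified full-length T. cruzi CYP51 (2 μM) was titrated with ligand at 0.5–10 μM, recording type 2 difference spectra at 350–450 nm, 25 °C. Apparent Kd came from ΔA425–390 versus free ligand, fitted to a rectangular hyperbola.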

[5] = tested on: Trypanosoma cruzi; assay: Antitrypanosomal activity against Trypanosoma cruzi Y infected in mouse NIH/3T3 cells after 48 to 72 hrs by luciferase reporter gene assay
[6] = tested on: Trypanosoma cruzi; assay: Antitrypanosomal activity against Trypanosoma cruzi Tulahuen infected in mouse NIH/3T3 cells after 48 to 72 hrs by beta-galactosidase reporter gene assay
[7] = tested on: Trypanosoma cruzi; assay: Antitrypanosomal activity against Trypanosoma cruzi trypomastigote infected in mouse NIH/3T3 cells at 9.5 uM incubated for 3 days post infection by DAPI-staining based immunofluorescence assay; type: functional, organism-based; conditions: NIH3T3
Outline: (§1)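 NIH-3T3 cells on coverslips were infected 2 h with trypomastigotes (Tulahuen β-gal or Y luciferase), washed, then given drug for 3 days. Cells were fixed in 4% paraformaldehyde, permeabilised with Triton X-100 and stained with rabbit anti-T. cruzi (1:2000) plus Alexa 488 secondary and DAPI. Imaged at 60× oil, 50 fields per condition.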

[8] = tested on: Caco-2; assay: Permeability across human Caco2 cells; type: ADME, cell-based
[9] = tested on: Trypanosoma cruzi; assay: Antitrypanosomal activity against Trypanosoma cruzi trypomastigote infected in mouse NIH/3T3 cells at 0.4 uM incubated for 3 days post infection by DAPI-staining based immunofluorescence assay; type: functional, organism-based; conditions: NIH3T3
Outline: as §1

[10] = Metabolic stability in human microsomes after 20 mins in presence of ketoconazole; type: ADME, Microsome
Outline: (§2)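 Liver microsomes (human, mouse or rat), with or without CYP inhibitor. Read-out is percent of compound metabolized at 20 min.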

[11] = tested on: Trypanosoma cruzi; assay: Antitrypanosomal activity against Trypanosoma cruzi Y infected in […] cells after 24 hrs by luciferase reporter gene assay; type: functional, organism-based
Outline: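 Y strain expressing firefly luciferase, trypomastigotes from LLC-MK2 cultures, infecting NIH/3T3 host cells (50 000 cells and 50 000 parasites per well). Drug added at infection (top 50 μM, DMSO <0.5%, duplicates) and washed out at 24, 48 or 72 h. D-luciferin at 150 μg/mL final added at 96 h, luminescence read 1 s. EC50 relative to 4 μM amphotericin B maximal inhibition.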

[12] = Metabolic stability in rat microsomes after 20 mins; type: ADME, Microsome; conditions: read-out: Stability
Outline: as §2

[13] = tested on: Plasma; assay: Metabolic stability in human plasma after 1 to 4 hrs; type: ADME, cell-free
[14] = Metabolic stability in rat microsomes after 20 mins in presence of ketoconazole; type: ADME, Microsome
Outline: as §2

[15] = biological target: T1, hERG (KCNH2) (Homo sapiens, UniProt Q12809); assay: Inhibition of human ERG at 10 uM relative to control
T1 sequence (Q12809 whole entry): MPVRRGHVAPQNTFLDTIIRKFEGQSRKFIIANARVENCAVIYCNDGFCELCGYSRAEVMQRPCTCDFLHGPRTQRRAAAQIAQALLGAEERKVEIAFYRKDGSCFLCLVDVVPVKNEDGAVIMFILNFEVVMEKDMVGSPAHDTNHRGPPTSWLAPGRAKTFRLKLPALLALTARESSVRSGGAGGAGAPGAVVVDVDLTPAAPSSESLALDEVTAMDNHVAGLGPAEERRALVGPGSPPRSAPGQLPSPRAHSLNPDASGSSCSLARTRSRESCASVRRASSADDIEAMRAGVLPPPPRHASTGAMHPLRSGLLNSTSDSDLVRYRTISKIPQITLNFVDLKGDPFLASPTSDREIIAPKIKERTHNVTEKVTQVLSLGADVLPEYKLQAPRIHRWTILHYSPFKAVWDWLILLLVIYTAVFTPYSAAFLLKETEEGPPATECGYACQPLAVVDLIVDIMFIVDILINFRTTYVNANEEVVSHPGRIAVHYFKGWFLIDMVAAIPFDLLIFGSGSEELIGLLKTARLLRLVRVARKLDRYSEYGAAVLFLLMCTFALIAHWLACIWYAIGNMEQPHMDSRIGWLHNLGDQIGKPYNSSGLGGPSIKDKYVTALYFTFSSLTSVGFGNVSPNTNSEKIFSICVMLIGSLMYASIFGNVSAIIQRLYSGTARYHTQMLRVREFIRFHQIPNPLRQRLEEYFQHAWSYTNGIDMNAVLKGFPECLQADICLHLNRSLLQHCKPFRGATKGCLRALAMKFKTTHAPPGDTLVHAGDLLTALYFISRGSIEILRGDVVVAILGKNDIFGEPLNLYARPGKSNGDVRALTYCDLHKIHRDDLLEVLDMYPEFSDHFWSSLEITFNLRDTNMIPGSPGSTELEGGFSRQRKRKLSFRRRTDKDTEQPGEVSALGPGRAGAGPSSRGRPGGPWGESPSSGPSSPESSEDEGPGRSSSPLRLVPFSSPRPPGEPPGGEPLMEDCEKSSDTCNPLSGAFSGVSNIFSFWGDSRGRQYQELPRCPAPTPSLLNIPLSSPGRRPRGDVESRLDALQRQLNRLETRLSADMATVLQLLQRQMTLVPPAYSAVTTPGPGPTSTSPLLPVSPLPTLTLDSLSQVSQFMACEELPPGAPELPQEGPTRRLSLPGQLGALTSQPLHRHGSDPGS

[16] = Metabolic stability in human microsomes after 20 mins; type: ADME, Microsome; conditions: read-out: Stability
Outline: as §2

[17] = tested on: Plasma; assay: Plasma protein binding in mouse; type: ADME, cell-free
[18] = tested on: Plasma; assay: Plasma protein binding in human; type: ADME, cell-free
[19] = Metabolic stability in human microsomes after 20 mins in presence of quinidine; type: ADME, Microsome
Outline: as §2

[20] = Metabolic stability in mouse microsomes after 20 mins in presence of ketoconazole; type: ADME, Microsome
Outline: as §2

[21] = Metabolic stability in mouse microsomes after 20 mins; type: ADME, Microsome; conditions: read-out: Stability
Outline: as §2

[22] = Metabolic stability in mouse microsomes after 20 mins in presence of quinidine; type: ADME, Microsome
Outline: as §2

[23] = Metabolic stability in rat microsomes after 20 mins in presence of quinidine; type: ADME, Microsome
Outline: as §2

[24] = biological target: T1, hERG (KCNH2); assay: Inhibition of human ERG at 1 uM relative to control
[25] = tested on: Trypanosoma cruzi; assay: Antitrypanosomal activity against Trypanosoma cruzi Tulahuen […] after 24 hrs by beta-galactosidase reporter gene assay; type: functional, organism-based; conditions: LLC-MK2
[26] = tested on: Plasma; assay: Metabolic stability in mouse plasma after 1 to 4 hrs; type: ADME, cell-free

## Cc1cc(Oc2cccc(Cn3cnnc3)c2)cc(C)c1Cl
[1]
  pEC50: 4.95
[2]
  pEC50: < 4.00

## Cc1cc(Oc2cccc(CN3CCN(C)CC3)c2)cc(C)c1Cl
[1]
  pEC50: 5.21
[2]
  pEC50: 4.53

## Cc1cc(C)cc(Oc2cccc(Cn3ccnc3)c2)c1
[3]
  selectivity ratio: > 300
[1]
  pEC50: 6.48
[2]
  pEC50: < 4.00

## c1ccc(Oc2cccc(Cn3ccnc3)c2)cc1
[3]
  selectivity ratio: > 60
[1]
  pEC50: 5.79
[2]
  pEC50: < 4.00

## Cc1nnc(Cc2cccc(Oc3cc(C)c(Cl)c(C)c3)c2)s1
[1]
  pEC50: 5.66
[2]
  pEC50: 5.42

## Cc1cc(OCCCCn2ccnc2)cc(C)c1Cl
[1]
  pEC50: 8.29

## Cc1cc(Oc2cccc(Cn3ncc4ccccc43)c2)cc(C)c1Cl
[1]
  pEC50: 4.87
[2]
  pEC50: < 4.00

## COc1cccc(Nc2cccc(Cn3ccnc3)c2)c1
[3]
  selectivity ratio: > 500
[1]
  pEC50: 6.78
[2]
  pEC50: < 4.00
[4]
  pKd: 6.68

## Cc1cc(Oc2cccc(Cn3cncn3)c2)cc(C)c1Cl
[1]
  pEC50: 5.96
[2]
  pEC50: 4.12

## Cc1cc(Oc2cccc(Cn3ccnn3)c2)cc(C)c1Cl
[1]
  pEC50: 5.96
[2]
  pEC50: 4.18

## Clc1ccc(COc2cccc(Cn3ccnc3)c2)cc1
[3]
  selectivity ratio: 1810
[1]
  pEC50: 7.38
[2]
  pEC50: 4.12

## O=C(Cn1ccnc1[N+](=O)[O-])NCc1ccccc1 [BENZNIDAZOLE]
[5]
  Activity: Active
[1]
  pEC50: 5.72
[6]
  Activity: Active
[2]
  pEC50: < 4.30
[7]
  Activity: Active

## Cc1cc(Oc2cccc(CN3CCOCC3)c2)cc(C)c1Cl
[1]
  pEC50: 5.43
[2]
  pEC50: < 4.00

## Cc1ccccc1Oc1cccc(Cn2ccnc2)c1
[3]
  selectivity ratio: 112
[1]
  pEC50: 6.15
[2]
  pEC50: 4.10
[4]
  pKd: 6.74

## c1ccc(-c2cccc(Oc3cccc(Cn4ccnc4)c3)c2)cc1
[3]
  selectivity ratio: 121
[1]
  pEC50: 6.55
[2]
  pEC50: 4.47

## O=C(N[C@@H](Cn1ccnc1)c1ccccc1)c1ccc(-c2ccc(Cl)cc2)cc1
[4]
  pKd: 7.15

## O=C(Nc1cccc(Cl)c1)Nc1ccccc1-n1ccnc1
[1]
  pEC50: 6.34

## Cc1cc(Oc2cccc(Cn3cccn3)c2)cc(C)c1Cl
[1]
  pEC50: 5.55
[2]
  pEC50: < 4.00

## Cc1cc(Oc2cccc(Cn3ccc4ccccc43)c2)cc(C)c1Cl
[1]
  pEC50: 4.97
[2]
  pEC50: < 4.00

## Cc1cc(OCCCCCn2ccnc2)cc(C)c1Cl
[1]
  pEC50: 8.60

## Cc1cc([N+](=O)[O-])ccc1Nc1cccc(Cn2ccnc2)c1
[3]
  selectivity ratio: > 1000
[1]
  pEC50: 7.14
[2]
  pEC50: < 4.00

## Cc1cccc(Oc2cccc(Cn3ccnc3)c2)c1
[3]
  selectivity ratio: 238
[1]
  pEC50: 6.48
[2]
  pEC50: 4.10

## Cc1cc(OCCCCCCn2ccnc2)cc(C)c1Cl
[1]
  pEC50: 7.64

## Cc1nnc(-c2cccc(Oc3cc(C)c(Cl)c(C)c3)c2)o1
[1]
  pEC50: 4.85
[2]
  pEC50: 4.34

## Cc1cc(Oc2cccc(Cn3cc4ccccc4n3)c2)cc(C)c1Cl
[1]
  pEC50: 5.01
[2]
  pEC50: < 4.00

## Cc1cc(Oc2cccc(Cn3nccn3)c2)cc(C)c1Cl
[1]
  pEC50: 5.27
[2]
  pEC50: < 4.00

## Cc1cccc(OCCCCCn2ccnc2)c1
[1]
  pEC50: 6.35

## Cc1cc(Oc2cccc(Cn3cnc4ccccc43)c2)cc(C)c1Cl
[1]
  pEC50: 5.43
[2]
  pEC50: 4.40

## Clc1ccc(CCOc2cccc(Cn3ccnc3)c2)cc1
[3]
  selectivity ratio: 134
[1]
  pEC50: 6.28
[2]
  pEC50: 4.15

## Cc1nnc(-c2cccc(Oc3cc(C)c(Cl)c(C)c3)c2)s1
[1]
  pEC50: 4.91
[2]
  pEC50: < 4.00

## Cc1nnc(Cc2cccc(Oc3cc(C)c(Cl)c(C)c3)c2)o1
[1]
  pEC50: 5.47
[2]
  pEC50: 5.21

## Clc1ccc(Oc2cccc(Cn3ccnc3)c2)cc1
[3]
  selectivity ratio: > 150
[1]
  pEC50: 6.19
[2]
  pEC50: < 4.00

## Cc1cc(Oc2cccc(Cn3ccnc3)c2)cc(C)c1Cl
[8]
  permeability: 20.97 ×10⁻⁶ cm/s
[9]
  Activity: Active
[3]
  selectivity ratio: 169
[10]
  Stability: Stable
[11]
  Activity: Active
[12]
  remaining at 20 min: 36%
[13]
  Stability: -9.7%
[14]
  Stability: Stable
[15]
  inhibition at 10 µM: 94%
[1]
  pEC50: 7.10
[16]
  remaining at 20 min: 39%
[17]
  PPB: > 99.8%
[2]
  pEC50: 4.87
[18]
  PPB: > 99.8%
[19]
  Stability: Stable
[20]
  Stability: Stable
[21]
  remaining at 20 min: 29%
[22]
  Stability: Stable
[23]
  Stability: Stable
[24]
  inhibition at 1 µM: 19%
[4]
  pKd: 7.17
[25]
  Activity: Active
[26]
  Stability: 4%

— ChEMBL document CHEMBL2321803, “Antitrypanosomal lead discovery: identification of a ligand-efficient inhibitor of Trypanosoma cruzi CYP51 and parasite growth” (J Med Chem, 2013)
